Source: ChEMBL document CHEMBL4689842, “EUbOPEN Chemogenomics Library wave 1” (2021)

Test system: U2OS
Assay: Multiplex assay against U2OS
Assay type: toxicity, cell-based
Details: human
How it was run: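 Live cells were stained at seeding with Hoechst33342, BioTracker Green Microtubule Cytoskeleton Dye, MitoTracker Red and Annexin V Alexa Fluor 680. Following compound addition, they were imaged on a CQ1 microscope at 37°C and 5% CO2 and gated by CellPathfinder machine learning into Hoechst high-intensity objects or normal cells, with normal cells split into healthy, pyknosed or fragmented nuclei and pyknosed cells into mitotic or apoptotic. Tubulin, mitochondrial-mass and membrane-permeability phenotypes are per cents of healthy-nucleus cells.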

[1] = 12 h, 1 µM, compound concentration 1 uM, replicate 1
[2] = 12 h, 1 µM, compound concentration 1 uM, replicate 2
[3] = 12 h, 10 µM, compound concentration 10 uM, replicate 1
[4] = 12 h, 10 µM, compound concentration 10 uM, replicate 2
[5] = 24 h, 1 µM, compound concentration 1 uM, replicate 1
[6] = 24 h, 1 µM, compound concentration 1 uM, replicate 2
[7] = 24 h, 10 µM, compound concentration 10 uM, replicate 1
[8] = 24 h, 10 µM, compound concentration 10 uM, replicate 2
[9] = 48 h, 1 µM, compound concentration 1 uM, replicate 1
[10] = 48 h, 1 µM, compound concentration 1 uM, replicate 2
[11] = 48 h, 10 µM, compound concentration 10 uM, replicate 1
[12] = 48 h, 10 µM, compound concentration 10 uM, replicate 2

## CN1CCN(c2ccc(OC(F)(F)F)c(Nc3ncc4c(n3)-c3c(c(C(N)=O)nn3CCO)CC4)c2)CC1 [ONVANSERTIB]
[1]
  Population Apoptotic (%): 36%
  Population Fragmented Nuclei (%): 14%
  Population Healthy Nuclei (%): 78%
  Population Hoechst High Intensity Objects (%): 6%
  Population Membrane Permeable-Phenotype (%): 11%
  Population Mitochondria Different-Phenotype (%): 10%
  Population Mitotic Cells (%): 63%
  Population Normal (%): 94%
  Population Pyknosed Nuclei (%): 7%
  Population Tubulin-Different-Phenotype (%): 13%
  Total Cell Count: 569
[2]
  Population Apoptotic (%): 25%
  Population Fragmented Nuclei (%): 11%
  Population Healthy Nuclei (%): 80%
  Population Hoechst High Intensity Objects (%): 14%
  Population Membrane Permeable-Phenotype (%): 0%
  Population Mitochondria Different-Phenotype (%): 14%
  Population Mitotic Cells (%): 75%
  Population Normal (%): 85%
  Population Tubulin-Different-Phenotype (%): 16%
  Total Cell Count: 66
[3]
  Population Apoptotic (%): 72%
  Population Fragmented Nuclei (%): 10%
  Population Healthy Nuclei (%): 79%
  Population Hoechst High Intensity Objects (%): 6%
  Population Membrane Permeable-Phenotype (%): 3%
  Population Mitochondria Different-Phenotype (%): 77%
  Population Mitotic Cells (%): 27%
  Population Normal (%): 93%
  Population Pyknosed Nuclei (%): 10%
  Population Tubulin-Different-Phenotype (%): 84%
  Total Cell Count: 150
[4]
  Population Apoptotic (%): 40%
  Population Fragmented Nuclei (%): 9%
  Population Healthy Nuclei (%): 78%
  Population Hoechst High Intensity Objects (%): 19%
  Population Membrane Permeable-Phenotype (%): 0%
  Population Mitochondria Different-Phenotype (%): 84%
  Population Mitotic Cells (%): 60%
  Population Normal (%): 80%
  Population Pyknosed Nuclei (%): 12%
  Population Tubulin-Different-Phenotype (%): 78%
  Total Cell Count: 61
[5]
  Population Apoptotic (%): 35%
  Population Fragmented Nuclei (%): 14%
  Population Healthy Nuclei (%): 73%
  Population Hoechst High Intensity Objects (%): 7%
  Population Membrane Permeable-Phenotype (%): 12%
  Population Mitochondria Different-Phenotype (%): 17%
  Population Mitotic Cells (%): 64%
  Population Normal (%): 92%
  Population Pyknosed Nuclei (%): 12%
  Population Tubulin-Different-Phenotype (%): 18%
  Total Cell Count: 962
[6]
  Population Apoptotic (%): 57%
  Population Fragmented Nuclei (%): 21%
  Population Healthy Nuclei (%): 65%
  Population Hoechst High Intensity Objects (%): 5%
  Population Membrane Permeable-Phenotype (%): 5%
  Population Mitochondria Different-Phenotype (%): 32%
  Population Mitotic Cells (%): 42%
  Population Normal (%): 94%
  Population Pyknosed Nuclei (%): 13%
  Population Tubulin-Different-Phenotype (%): 11%
  Total Cell Count: 73
[7]
  Population Apoptotic (%): 82%
  Population Healthy Nuclei (%): 79%
  Population Hoechst High Intensity Objects (%): 4%
  Population Membrane Permeable-Phenotype (%): 1%
  Population Mitochondria Different-Phenotype (%): 77%
  Population Mitotic Cells (%): 17%
  Population Normal (%): 95%
  Population Pyknosed Nuclei (%): 9%
  Population Tubulin-Different-Phenotype (%): 53%
  Total Cell Count: 151
[8]
  Population Apoptotic (%): 40%
  Population Fragmented Nuclei (%): 11%
  Population Healthy Nuclei (%): 77%
  Population Hoechst High Intensity Objects (%): 16%
  Population Membrane Permeable-Phenotype (%): 5%
  Population Mitochondria Different-Phenotype (%): 82%
  Population Mitotic Cells (%): 60%
  Population Normal (%): 83%
  Population Pyknosed Nuclei (%): 11%
  Population Tubulin-Different-Phenotype (%): 55%
  Total Cell Count: 55
[9]
  Population Apoptotic (%): 62%
  Population Fragmented Nuclei (%): 25%
  Population Healthy Nuclei (%): 56%
  Population Hoechst High Intensity Objects (%): 5%
  Population Membrane Permeable-Phenotype (%): 14%
  Population Mitochondria Different-Phenotype (%): 49%
  Population Mitotic Cells (%): 37%
  Population Normal (%): 94%
  Population Pyknosed Nuclei (%): 18%
  Population Tubulin-Different-Phenotype (%): 13%
  Total Cell Count: 1338
[10]
  Population Apoptotic (%): 53%
  Population Fragmented Nuclei (%): 27%
  Population Healthy Nuclei (%): 45%
  Population Hoechst High Intensity Objects (%): 6%
  Population Membrane Permeable-Phenotype (%): 24%
  Population Mitochondria Different-Phenotype (%): 48%
  Population Mitotic Cells (%): 46%
  Population Normal (%): 93%
  Population Pyknosed Nuclei (%): 27%
  Population Tubulin-Different-Phenotype (%): 12%
  Total Cell Count: 97
[11]
  Population Apoptotic (%): 91%
  Population Fragmented Nuclei (%): 17%
  Population Healthy Nuclei (%): 63%
  Population Hoechst High Intensity Objects (%): 2%
  Population Membrane Permeable-Phenotype (%): 5%
  Population Mitochondria Different-Phenotype (%): 60%
  Population Mitotic Cells (%): 8%
  Population Normal (%): 97%
  Population Pyknosed Nuclei (%): 19%
  Population Tubulin-Different-Phenotype (%): 43%
  Total Cell Count: 153
[12]
  Population Apoptotic (%): 57%
  Population Fragmented Nuclei (%): 20%
  Population Hoechst High Intensity Objects (%): 10%
  Population Membrane Permeable-Phenotype (%): 28%
  Population Mitochondria Different-Phenotype (%): 67%
  Population Mitotic Cells (%): 42%
  Population Normal (%): 89%
  Population Pyknosed Nuclei (%): 15%
  Population Tubulin-Different-Phenotype (%): 57%
  Total Cell Count: 59
